The source made the active and inactive calls. The calls are words filed in the database; no cut-off is given here.

Two molecules from ChEMBL document CHEMBL1671756, “In vitro and in vivo antifungal susceptibilities of the Mucoralean fungus Cunninghamella” (2010) can be followed below.

Common to all, as to format: functional, organism-based
The test system of assay [1] is Cunninghamella bertholletiae. Kind of assay: Antifungal activity against Cunninghamella bertholletiae UTHSC 05-2275 infected in neutropenic OF1 mouse assessed as increase in mouse survival rate at 0.8 mg/kg, iv qd administered 1 day after infection for 7 days relative to untreated control. Details: dose 0.8 mg/kg. The method, boiled down:
(§1)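 Male OF1 mice (~30 g) were made neutropenic with cyclophosphamide 200 mg/kg i.p. plus 5-fluorouracil 150 mg/kg i.v. 1 day before challenge. Challenge was 1 × 10⁴ CFU sporangiospores in 0.2 ml saline via the lateral tail vein. Mice got ceftazidime 5 mg/day s.c. on days 1–7. Dosing started 24 h post-challenge for 7 days. There were 10 mice/group, observed daily for 20 days. Kaplan-Meier analysis with log-rank test.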

Assay [2] deals with Cunninghamella bertholletiae. Kind of assay: Antifungal activity against Cunninghamella bertholletiae UTHSC 03-2241 infected in neutropenic OF1 mouse assessed as increase in mouse survival rate at 0.8 mg/kg, iv qd administered 1 day after infection for 7 days relative to untreated control. Details: dose 0.8 mg/kg. In outline:
as §1

For assay [3], the system named is Cunninghamella bertholletiae. Kind of assay: Antifungal activity against Cunninghamella bertholletiae UTHSC 06-1945 infected in neutropenic OF1 mouse assessed as increase in mouse survival rate at 0.8 mg/kg, iv qd administered 1 day after infection. More on the design: dose 0.8 mg/kg. In outline:
as §1

Assay [4] concerns Cunninghamella bertholletiae. The assay is described as follows: Antifungal activity against Cunninghamella bertholletiae UTHSC 05-2275 infected in neutropenic OF1 mouse assessed as decreased fungal load in lung at 0.8 mg/kg, iv qd administered 1 day post infection measured after 4 to 5 days relative to untreated control. Details: dose 0.8 mg/kg. The method, boiled down: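 Neutropenic male OF1 mice (cyclophosphamide 200 mg/kg i.p. + 5-fluorouracil 150 mg/kg i.v., day −1) were infected i.v. with 1 × 10⁴ CFU. Ten mice per group were treated from day 1 and killed by CO₂ on day 5, or on day 4 if moribund. Half of each brain, lung and kidney was homogenized in 1 ml saline. Ten-fold dilutions were plated on PDA for 24 h at 35°C and counted as log₁₀ CFU/g.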

The test system of assay [5] is Cunninghamella bertholletiae. The assay is described as follows: Antifungal activity against Cunninghamella bertholletiae FMR 9598 infected in neutropenic OF1 mouse assessed as increase in mouse survival rate at 60 mg/kg, po qd administered 1 day after infection for 7 days relative to untreated control. More on the design: dose 60 mg/kg. In outline: (§2)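 Male OF1 mice, about 30 g, made neutropenic with cyclophosphamide 200 mg/kg i.p. plus 5-fluorouracil 150 mg/kg i.v. 1 day before challenge. Infected i.v. via the lateral tail vein with 1 × 10⁴ CFU of hemacytometer-counted sporangiospores in 0.2 ml saline. Ceftazidime 5 mg/day s.c. on days 1–7. Oral treatment started 24 h after challenge; 10 mice per group; checked daily for 20 days; Kaplan-Meier mean survival time, log-rank test.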

Assay [6] deals with Cunninghamella bertholletiae. The assay is described as follows: Antifungal activity against Cunninghamella bertholletiae UTHSC 05-2275 infected in diabetic OF1 mouse assessed as increase in mouse survival rate at 40 mg/kg, po qd administered 1 day after infection for 7 days relative to untreated control. More on the design: dose 40 mg/kg. The method, boiled down: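 Male OF1 mice made diabetic with streptozocin 210 mg/kg i.p.; blood glucose above 250 mg/dl at day 10 required. Infected i.v. via the tail vein with 1 × 10⁵ CFU sporangiospores in 0.2 ml saline. Ceftazidime 5 mg/day s.c. on days 1–7. Oral once-daily treatment from day 1 for 7 days; 10 mice per group; followed for 20 days; Kaplan-Meier mean survival time, log-rank test.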

Assay [7] has as its system Cunninghamella bertholletiae. Kind of assay: Antifungal activity against Cunninghamella bertholletiae UTHSC 05-2275 infected in neutropenic OF1 mouse assessed as decreased fungal load in brain at 40 mg/kg, po qd administered 1 day post infection measured after 4 to 5 days relative to untreated control. More on the design: dose 40 mg/kg. In outline: (§3)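 Neutropenic male OF1 mice (cyclophosphamide 200 mg/kg i.p. plus 5-fluorouracil 150 mg/kg i.v., day −1) were given 1 × 10⁴ CFU sporangiospores i.v. in 0.2 ml saline. Treatment from 24 h: 0.8 mg/kg i.v. or oral doses once daily; 10 mice per group. Killed at day 5 (day 4 if moribund). About half of brain, lungs and kidneys homogenized in saline; 10-fold dilutions plated on PDA for 24 h at 35°C; log₁₀ CFU/g tissue.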

The test system of assay [8] is Cunninghamella bertholletiae. Kind of assay: Antifungal activity against Cunninghamella bertholletiae UTHSC 05-2275 infected in neutropenic OF1 mouse assessed as decreased fungal load in kidney at 40 mg/kg, po qd administered 1 day post infection measured after 4 to 5 days relative to untreated control. Details: dose 40 mg/kg. In outline: as §3
The subject of assay [9] is Cunninghamella bertholletiae. Kind of assay: Antifungal activity against Cunninghamella bertholletiae UTHSC 04-2581 infected in neutropenic OF1 mouse assessed as decreased fungal load in brain at 60 mg/kg, po qd administered 1 day post infection measured after 4 to 5 days relative to untreated control. More on the design: dose 60 mg/kg. The method, boiled down:
as §3

In assay [10] the test system is Cunninghamella bertholletiae. Kind of assay: Antifungal activity against Cunninghamella bertholletiae UTSCH 05-2275 infected in diabetic OF1 mouse assessed as decreased fungal load in kidney at 60 mg/kg, po qd administered 1 day post infection measured after 4 to 5 days relative to untreated control. Details: dose 60 mg/kg. In outline: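 Diabetic male OF1 mice (streptozocin 210 mg/kg i.p.; glucose above 250 mg/dl) were challenged i.v. with 1 × 10⁵ CFU sporangiospores. Oral once-daily dosing from day 1 for 7 days; 10 mice per group. Killed at day 5 (day 4 if moribund). About half of each organ homogenized in saline; serial 10-fold dilutions plated on PDA for 24 h at 35°C; log₁₀ CFU/g tissue.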

Assay [11] deals with Cunninghamella bertholletiae. The assay is described as follows: Antifungal activity against Cunninghamella bertholletiae UTHSC 04-2581 infected in neutropenic OF1 mouse assessed as increase in mouse survival rate at 60 mg/kg, po qd administered 1 day after infection for 7 days relative to untreated control. More on the design: dose 60 mg/kg. The method, boiled down: as §2

`C[C@@H]1[C@H](O)[C@@H](C)/C=C/C=C/C=C/C=C/C=C/C=C/C=C/[C@H](O[C@@H]2O[C@H](C)[C@@H](O)[C@H](N)[C@@H]2O)C[C@@H]2O[C@](O)(C[C@@H](O)C[C@@H](O)[C@H](O)CC[C@@H](O)C[C@@H](O)CC(=O)O[C@H]1C)C[C@H](O)[C@H]2C(=O)O` [AMPHOTERICIN B]: the result in assay [1], in assay [2] and in [4] was Active. For the same molecule, the result in assay [3] was inactive.
In the case of `CC[C@@H]([C@H](C)O)n1ncn(-c2ccc(N3CCN(c4ccc(OC[C@@H]5CO[C@@](Cn6cncn6)(c6ccc(F)cc6F)C5)cc4)CC3)cc2)c1=O` [POSACONAZOLE], the result in assay [5], in assay [6], in [7], in [8], in assay [9] and in [10] was Active. Further, the outcome in assay [11] was Active.
